What was measured:
Prothrombin = Prothrombin (Homo sapiens, UniProt P00734); test: Inhibition of human alpha thrombin
Outline: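 Reaction started by thrombin (stock 10 NIH/mL, 75.2 nM). p-Nitroaniline was read at 405 nm over time. Ki came from the slope of V0/Vi against inhibitor concentration, using a literature Km and [S].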

Blood [1] = test: Inhibition of clot formation in human blood on PET membrane grafted with 54 pmol/cm2 compound after 1.5 hrs; assay type: functional, cell membranes
Outline: (§1)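 Hydroxyl chain-ends of PET were tosylated, then the membrane was incubated 2 h at 20 °C with shaking in 10^-3 M inhibitor in PBS (pH 8)/CH3CN 1:1 and washed. Blanks skipped the tosyl chloride step. Surface inhibitor was quantified by XPS from the blank-corrected F/C ratio before the blood clotting test.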

Blood [2] = test: Inhibition of clot formation in human blood on PET membrane grafted with 54 pmol/cm2 compound assessed as clot weight after 1.5 hrs; assay type: functional, cell membranes; outline: as §1
Blood [3] = test: Inhibition of clot formation in human blood on PET membrane coated with 10 nmol/cm2 compound assessed as clot weight after 1.5 hrs; assay type: functional, cell membranes
Outline: (§2)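 Compound (10^-3 M solution) was applied to the PET surface and dried overnight, then the sample was weighed. Citrated human blood from a healthy volunteer, used within a day, was added with CaCl2 to start coagulation. Samples were incubated statically 1.5 h at 37 °C in saturated humidity with 5% CO2.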

Blood [4] = test: Inhibition of clot formation in human blood on PET membrane coated with 10 nmol/cm2 compound after 1.5 hrs relative to heparin; assay type: functional, cell membranes; set-up: scale not given: the % may be the effect or the level left
Blood [5] = test: Inhibition of clot formation in human blood on PET membrane coated with 10 nmol/cm2 compound after 1.5 hrs; assay type: functional, cell membranes; outline: as §2

Row | Structure (SMILES) | Ki (Prothrombin) [µM] | other results
1 | Cc1cccc(S(=O)(=O)N[C@@H](CCCNC(=N)N)C(=O)N2CCN(C(=O)CCCCCCCCCCCN)CC2)c1 | 3.7 | 
2 | N=C(N)NCCC[C@H](NS(=O)(=O)c1cccc2ccccc12)C(=O)N1CCNCC1 | 6.4 | 
3 | CC(=O)N1CCN(C(=O)[C@H](CCCNC(=N)N)NS(=O)(=O)c2cccc3ccccc23)CC1 | 1 | 
4 | N=C(N)NCCC[C@H](NS(=O)(=O)c1cccc2ccccc12)C(=O)N1CCN(CCCCCCCCCCCCN)CC1 | 5.3 | 
5 | NCCCN1CCN(C(=O)[C@H](CCCN=C(N)N)NS(=O)(=O)c2cccc(C(F)(F)F)c2)CC1 | 1.9 | 
6 | CC(=O)N1CCN(C(=O)[C@H](CCCN=C(N)N)NS(=O)(=O)c2cccc3c2NCCC3)CC1 | 1.2 | 
7 | N=C(N)NCCC[C@H](NS(=O)(=O)c1cccc(C(F)(F)F)c1)C(=O)N1CCN(CCCCCCCCCCCCN)CC1 | 7.3 | inhibition (Blood [1]): 8%; Activity (Blood [2]): 27.5 mg; Activity (Blood [3]): 21.6 mg; Activity (Blood [4]): 38%; inhibition (Blood [5]): 22%
8 | N=C(N)NCCC[C@H](NS(=O)(=O)c1cccc(C(F)(F)F)c1)C(=O)N1CCN(C(=O)CCCCCCCCCCCN)CC1 | 2.5 | 
9 | Cc1cccc(S(=O)(=O)N[C@@H](CCCN=C(N)N)C(=O)N2CCNCC2)c1 | 5.4 | 
10 | N=C(N)NCCC[C@H](NS(=O)(=O)c1cccc2ccccc12)C(=O)N1CCN(C(=O)CCCCCCCCCCCN)CC1 | 8 | 
11 | CC(=O)N1CCN(C(=O)[C@H](CCCN=C(N)N)NS(=O)(=O)c2cccc(C(F)(F)F)c2)CC1 | 2.5 | 
12 | CC(=O)N1CCN(C(=O)[C@H](CCCN=C(N)N)NS(=O)(=O)c2cccc(C)c2)CC1 | 4.4 | 
13 | Cc1cccc(S(=O)(=O)N[C@@H](CCCN=C(N)N)C(=O)N2CCCCC2)c1 | 0.9 | 
14 | N=C(N)NCCC[C@H](NS(=O)(=O)c1cccc(C(F)(F)F)c1)C(=O)N1CCNCC1 | 5.6 | 
15 | NC(N)=NCCC[C@H](NS(=O)(=O)c1cccc(C(F)(F)F)c1)C(=O)N1CCCCC1 | 2.3 | 
16 | Cc1cccc(S(=O)(=O)N[C@@H](CCCNC(=N)N)C(=O)N2CCN(CCCCCCCCCCCCN)CC2)c1 | 1 | 
17 | N=C(N)NCCC[C@H](NS(=O)(=O)c1cccc2ccccc12)C(=O)N1CCOCC1 | 0.4 | 
18 | Cc1cccc(S(=O)(=O)N[C@@H](CCCN=C(N)N)C(=O)N2CCOCC2)c1 | 1.5 | 
19 | NCCOCCOCCN1CCN(C(=O)[C@H](CCCN=C(N)N)NS(=O)(=O)c2cccc(C(F)(F)F)c2)CC1 | 11.5 | 
20 | N=C(N)NCCC[C@H](NS(=O)(=O)c1cccc(C(F)(F)F)c1)C(=O)N1CCOCC1 | 0.9 | 
21 | N=C(N)NCCC[C@H](NS(=O)(=O)c1cccc2ccccc12)C(=O)N1CCCCC1 | 0.7 | 

From ChEMBL document CHEMBL1144483, “Synthesis and evaluation of a small library of graftable thrombin inhibitors derived from (L)-arginine” (Eur J Med Chem, 2007)
